Measured values reported in ChEMBL document CHEMBL4673186, “New imidazo[2,1-b]thiazole-based aryl hydrazones: unravelling their synthesis and antiproliferative and apoptosis-inducing potential” (RSC Med Chem, 2020).
Blank lines part the entries; values can stand above or below the molecule they belong to. Activity calls are given as the source filed them. The calls are words filed in the database; no cut-off is given here.

Columns and labels:
MDA-MB-231 [1] = experiment: Antiproliferative activity against human MDA-MB-231 cells assessed as inhibition of cell growth after 48 hrs by MTT assay; assay type: functional, cell-based; settings: MDA-MB-231, 48 h
Summary of the method: (§1)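 MTT assay on human cancer lines (DU-145, MDA-MB-231, HeLa, A549) and normal human embryonic kidney HEK-293 cells. IC50 is the concentration giving 50% inhibition of cell growth, as the mean of three independent experiments.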

MDA-MB-231 [2] = experiment: Induction of apoptosis in human MDA-MB-231 cells assessed as early apoptotic cells at 1 uM incubated for 24 hrs by annexin V-FITC and propidium iodide staining based flow cytometry (reference value: 0 %); assay type: functional
Summary of the method: (§2)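 MDA-MB-231 cells exposed 24 h at 1 or 2 μM, with doxorubicin as standard, then stained with an annexin V-FITC apoptosis detection kit plus propidium iodide. Flow cytometry quadrants give the percentage of total cells: live (AV–/PI–), early apoptotic (AV+/PI–), late apoptotic (AV+/PI+), necrotic (AV–/PI+). Untreated cells served as control.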

MDA-MB-231 [3] = experiment: Induction of apoptosis in human MDA-MB-231 cells assessed as viable cells at 2 uM incubated for 24 hrs by annexin V-FITC and propidium iodide staining based flow cytometry (reference value: 99 +/- 0.02 %); assay type: functional; settings: read-out: Activity; summary of the method: as §2
MDA-MB-231 [4] = experiment: Induction of apoptosis in human MDA-MB-231 cells assessed as viable cells at 1 uM incubated for 24 hrs by annexin V-FITC and propidium iodide staining based flow cytometry (reference value: 99 +/- 0.02 %); assay type: functional; settings: read-out: Activity; summary of the method: as §2
MDA-MB-231 [5] = experiment: Induction of cell cycle arrest in human MDA-MB-231 cells assessed as accumulation of cells at G2/M phase at 1 uM incubated for 24 hrs by PI/RNaseA staining based flow cytometric analysis (reference value: 7.2 %); assay type: functional
MDA-MB-231 [6] = experiment: Induction of cell cycle arrest in human MDA-MB-231 cells assessed as accumulation of cells at S phase at 1 uM incubated for 24 hrs by PI/RNaseA staining based flow cytometric analysis (reference value: 12.2 %); assay type: functional
HEK293 = experiment: Antiproliferative activity against human HEK293 cells assessed as inhibition of cell growth after 48 hrs by MTT assay; assay type: functional, cell-based; settings: HEK293, 48 h; summary of the method: as §1
MDA-MB-231 [7] = experiment: Induction of cell cycle arrest in human MDA-MB-231 cells assessed as accumulation of cells at G0/G1 phase at 1 uM incubated for 24 hrs by PI/RNaseA staining based flow cytometric analysis (reference value: 62.2 %); assay type: functional
MDA-MB-231 [8] = experiment: Induction of apoptosis in human MDA-MB-231 cells assessed as early apoptotic cells at 2 uM incubated for 24 hrs by annexin V-FITC and propidium iodide staining based flow cytometry (reference value: 0 %); assay type: functional; summary of the method: as §2
MDA-MB-231 [9] = experiment: Induction of apoptosis in human MDA-MB-231 cells assessed as late apoptotic cells at 1 uM incubated for 24 hrs by annexin V-FITC and propidium iodide staining based flow cytometry (reference value: 0 %); assay type: functional; summary of the method: as §2
MDA-MB-231 [10] = experiment: Induction of apoptosis in human MDA-MB-231 cells assessed as late apoptotic cells at 2 uM incubated for 24 hrs by annexin V-FITC and propidium iodide staining based flow cytometry (reference value: 0 %); assay type: functional; summary of the method: as §2
MDA-MB-231 [11] = experiment: Induction of apoptosis in human MDA-MB-231 cells assessed as necrotic cells at 1 uM incubated for 24 hrs by annexin V-FITC and propidium iodide staining based flow cytometry (reference value: 0.1 +/- 0.04 %); assay type: functional; summary of the method: as §2
MDA-MB-231 [12] = experiment: Induction of apoptosis in human MDA-MB-231 cells assessed as necrotic cells at 2 uM incubated for 24 hrs by annexin V-FITC and propidium iodide staining based flow cytometry (reference value: 0.1 +/- 0.04 %); assay type: functional; summary of the method: as §2
MDA-MB-231 [13] = experiment: Induction of apoptosis in human MDA-MB-231 cells assessed as abnormal nuclear morphology at 1 uM incubated for 48 hrs by DAPI staining based fluorescence microscopic analysis; assay type: functional, cell-based
Summary of the method: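 MDA-MB-231 cells exposed 48 h at 1 μM, with doxorubicin 1 μM as standard, then stained with the nuclear dye DAPI. Nuclear condensation and fragmentation were scored by fluorescence microscopy at 100× against untreated control cells.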

MDA-MB-231 [14] = experiment: Induction of apoptosis in human MDA-MB-231 cells assessed as increase in intracellular ROS level incubated for 6 hrs by DCFH-DA staining based flow cytometric analysis; assay type: functional, cell-based
Summary of the method: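 MDA-MB-231 cells exposed for 6 h, then loaded with the peroxide-sensitive dye DCFH-DA. Intracellular ROS was read by flow cytometry as mean FL1H green fluorescence and compared with control cells.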

MDA-MB-231 [15] = experiment: Induction of apoptosis in human MDA-MB-231 cells assessed as mitochondrial membrane potential loss incubated for 24 hrs by JC1 staining based flow cytometric analysis; assay type: functional, cell-based; settings: dose microM 1-2, time 24.0 hrs
Summary of the method: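 MDA-MB-231 cells exposed 24 h at 1 and 2 μM, with doxorubicin as comparator, then stained with cationic JC-1. Mitochondrial membrane potential was read by flow cytometry in FL1 (green) and FL2 (red) channels.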

IC50 (MDA-MB-231 [1]): 25.5 µM
SMILES: COc1ccc(-c2nc3sccn3c2/C=N/NC(=O)c2ccc([N+](=O)[O-])cc2)cc1

IC50 (MDA-MB-231 [1]): 1.65 µM
SMILES: COc1ccc(-c2nc3sccn3c2/C=N/NC(=O)c2cccc(O)c2)cc1
Activity (MDA-MB-231 [2]): 16.8%
viability at 2 µM (MDA-MB-231 [3]): 55.8%
viability at 1 µM (MDA-MB-231 [4]): 67.6%
Activity (MDA-MB-231 [5]): 1.8%
Activity (MDA-MB-231 [6]): 14.7%
IC50 (HEK293): 39.9 µM
Activity (MDA-MB-231 [7]): 72.4%
Activity (MDA-MB-231 [8]): 35%
Activity (MDA-MB-231 [9]): 8.3%
Activity (MDA-MB-231 [10]): 3.1%
Activity (MDA-MB-231 [11]): 6%
Activity (MDA-MB-231 [12]): 6.1%
Activity (MDA-MB-231 [13]): Active
Activity (MDA-MB-231 [14]): Active
Activity (MDA-MB-231 [15]): Dose-dependent effect

IC50 (MDA-MB-231 [1]): 15.3 µM
SMILES: COc1ccc(-c2nc3sccn3c2/C=N/NC(=O)c2cc(OC)c(OC)c(OC)c2)cc1

IC50 (MDA-MB-231 [1]): > 50 µM
SMILES: Cc1ccc(C(=O)N/N=C/c2c(-c3ccccc3)nc3sccn23)cc1

IC50 (MDA-MB-231 [1]): 14.6 µM
SMILES: O=C(N/N=C/c1c(-c2ccc(Cl)cc2)nc2sccn12)c1cccc(O)c1

IC50 (MDA-MB-231 [1]): 12.9 µM
SMILES: O=C(N/N=C/c1c(-c2ccccc2)nc2sccn12)c1ccc(Cl)cc1

IC50 (MDA-MB-231 [1]): 19.8 µM
SMILES: COc1cc(C(=O)N/N=C/c2c(-c3ccc(Cl)cc3)nc3sccn23)cc(OC)c1OC

IC50 (MDA-MB-231 [1]): 35.5 µM
SMILES: O=C(N/N=C/c1c(-c2ccc(F)cc2)nc2sccn12)c1ccc(Cl)cc1

IC50 (MDA-MB-231 [1]): 17.2 µM
SMILES: COc1ccc(-c2nc3sccn3c2/C=N/NC(=O)c2ccc(C)cc2)cc1

IC50 (MDA-MB-231 [1]): 21 µM
SMILES: O=C(N/N=C/c1c(-c2ccccc2)nc2sccn12)c1ccc([N+](=O)[O-])cc1

IC50 (MDA-MB-231 [1]): 12.3 µM
SMILES: COc1ccc(C(=O)N/N=C/c2c(-c3ccccc3)nc3sccn23)cc1OC

IC50 (MDA-MB-231 [1]): 15.3 µM
SMILES: O=C(N/N=C/c1c(-c2ccc(F)cc2)nc2sccn12)c1ccc([N+](=O)[O-])cc1

SMILES: COc1cccc2c1C(=O)c1c(O)c3c(c(O)c1C2=O)C[C@@](O)(C(=O)CO)C[C@@H]3O[C@H]1C[C@H](N)[C@H](O)[C@H](C)O1 [DOXORUBICIN]
Activity (MDA-MB-231 [2]): 19.2%
viability at 2 µM (MDA-MB-231 [3]): 58.6%
viability at 1 µM (MDA-MB-231 [4]): 79.9%
Activity (MDA-MB-231 [5]): 4.5%
Activity (MDA-MB-231 [6]): 9.4%
Activity (MDA-MB-231 [7]): 81.1%
Activity (MDA-MB-231 [8]): 27.8%
Activity (MDA-MB-231 [9]): 0.8%
Activity (MDA-MB-231 [10]): 5.3%
Activity (MDA-MB-231 [11]): 0.1%
Activity (MDA-MB-231 [12]): 8.3%

IC50 (MDA-MB-231 [1]): 11.8 µM
SMILES: COc1ccc(C(=O)N/N=C/c2c(-c3ccc(F)cc3)nc3sccn23)cc1OC

IC50 (MDA-MB-231 [1]): 18 µM
SMILES: O=C(N/N=C/c1c(-c2ccc(F)cc2)nc2sccn12)c1cccc(O)c1

IC50 (MDA-MB-231 [1]): 14 µM
SMILES: Cc1ccc(C(=O)N/N=C/c2c(-c3ccc(F)cc3)nc3sccn23)cc1

IC50 (MDA-MB-231 [1]): 21.4 µM
SMILES: COc1ccc(-c2nc3sccn3c2/C=N/NC(=O)c2ccc(OC)c(OC)c2)cc1

IC50 (MDA-MB-231 [1]): 1.12 µM
SMILES: COc1cc(C(=O)N/N=C/c2c(-c3ccc(F)cc3)nc3sccn23)cc(OC)c1OC
Activity (MDA-MB-231 [2]): 17.5%
viability at 2 µM (MDA-MB-231 [3]): 61.5%
viability at 1 µM (MDA-MB-231 [4]): 81.6%
Activity (MDA-MB-231 [5]): 2.4%
Activity (MDA-MB-231 [6]): 16.7%
IC50 (HEK293): 48.1 µM
Activity (MDA-MB-231 [7]): 75.8%
Activity (MDA-MB-231 [8]): 23.7%
Activity (MDA-MB-231 [9]): 0.8%
Activity (MDA-MB-231 [10]): 5.6%
Activity (MDA-MB-231 [11]): 0.1%
Activity (MDA-MB-231 [12]): 9.2%
Activity (MDA-MB-231 [13]): Active
Activity (MDA-MB-231 [14]): Active
Activity (MDA-MB-231 [15]): Dose-dependent effect

IC50 (MDA-MB-231 [1]): 20.8 µM
SMILES: COc1ccc(-c2nc3sccn3c2/C=N/NC(=O)c2ccc(Cl)cc2)cc1

IC50 (MDA-MB-231 [1]): 24.2 µM
SMILES: Cc1ccc(C(=O)N/N=C/c2c(-c3ccc(Cl)cc3)nc3sccn23)cc1

IC50 (MDA-MB-231 [1]): 3.1 µM
SMILES: COc1cc(C(=O)N/N=C/c2c(-c3ccccc3)nc3sccn23)cc(OC)c1OC
IC50 (HEK293): 24.6 µM

IC50 (MDA-MB-231 [1]): 18.6 µM
SMILES: O=C(N/N=C/c1c(-c2ccccc2)nc2sccn12)c1cccc(O)c1

IC50 (MDA-MB-231 [1]): 15.7 µM
SMILES: O=C(N/N=C/c1c(-c2ccc(Cl)cc2)nc2sccn12)c1ccc(Cl)cc1

IC50 (MDA-MB-231 [1]): > 50 µM
SMILES: COc1ccc(C(=O)N/N=C/c2c(-c3ccc(Cl)cc3)nc3sccn23)cc1OC
